The source made the active and inactive calls. The calls are words filed in the database; no cut-off is given here.
What was measured:
Klebsiella pneumoniae [1] = assay: Inhibition of Klebsiella pneumoniae KP1087 CTX-M-15 assessed as ertapenem MIC at 4 ug/ml by broth microdilution method
Outline: (§1)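 CLSI broth microdilution (M07-A9, 2012) MIC of the carbapenem against clinical serine carbapenemase-producing strain, tested alone and with the inhibitor held at a fixed 4 μg/mL.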

[2] = target: T1, Beta-lactamase SHV-1 (Klebsiella pneumoniae) (UniProt P0AD64); assay: Inhibition of Klebsiella pneumoniae KP1083 SHV-1 assessed as imipenem MIC at 4 ug/ml by broth microdilution method
T1 sequence (whole entry): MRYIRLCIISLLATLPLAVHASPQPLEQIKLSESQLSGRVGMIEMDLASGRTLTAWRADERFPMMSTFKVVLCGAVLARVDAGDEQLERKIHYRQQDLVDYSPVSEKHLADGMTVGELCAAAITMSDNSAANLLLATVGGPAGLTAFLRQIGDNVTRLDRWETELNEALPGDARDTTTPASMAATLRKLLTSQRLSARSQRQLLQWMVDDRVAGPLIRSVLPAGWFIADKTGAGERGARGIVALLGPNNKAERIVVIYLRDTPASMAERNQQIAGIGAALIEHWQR

[3] = target: Beta lactamase TEM-1 (Klebsiella pneumoniae) (UniProt Q7B899); assay: Inhibition of Klebsiella pneumoniae KP1004 TEM-1 assessed as imipenem MIC at 4 ug/ml by broth microdilution method; outline: as §1
[4] = target: Beta-lactamase (Klebsiella pneumoniae) (UniProt Q93LQ9); assay: Inhibition of Klebsiella pneumoniae KP1083 KPC-3 assessed as biapenem MIC at 4 ug/ml by broth microdilution method; outline: as §1
Klebsiella oxytoca = assay: Inhibition of Klebsiella oxytoca KX1017 OXA-2 assessed as biapenem MIC at 4 ug/ml by broth microdilution method
Enterobacter cloacae = assay: Inhibition of Enterobacter cloacae ECL1058 SHV-11 assessed as meropenem MIC at 4 ug/ml by broth microdilution method
[5] = Inhibition of elastase (unknown origin) using Suc-AAPA-pNA as substrate preincubated for 10 mins followed by substrate addition measured for 30 mins by spectrophotometric analysis; design: species or system Homo sapiens
Outline: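 Elastase from a commercial source in 25 mM Tris-HCl, pH 8.0. Inhibitor at various concentrations was preincubated 10 min at 37 °C. Suc-AAPA-pNA (listed at 50 μM) was added and absorbance followed for 30 min. Rates were relative to untreated; IC50 is the concentration giving 50% inhibition.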

[6] = target: T1, Beta-lactamase SHV-1 (Klebsiella pneumoniae); assay: Inhibition of Klebsiella pneumoniae KP1082 SHV-1 assessed as imipenem MIC at 4 ug/ml by broth microdilution method
[7] = target: Beta-lactamase (Klebsiella pneumoniae) (UniProt Q93LQ9); assay: Inhibition of Klebsiella pneumoniae KP1084 KPC-3 assessed as ertapenem MIC at 4 ug/ml by broth microdilution method; outline: as §1
Klebsiella pneumoniae [8] = assay: Inhibition of Klebsiella pneumoniae KP1087 KPC-2 assessed as imipenem MIC at 4 ug/ml by broth microdilution method
Outline: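 CLSI broth microdilution (M07-A9) against clinical K. pneumoniae strain KP1087 (KPC-2, CTX-M-15, SHV-11, TEM-1); carbapenem MIC (μg/mL) read with the inhibitor held at a fixed 4 μg/mL, alongside carbapenem alone.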

[9] = target: T2, Class A carbapenemase (Enterobacter cloacae) (UniProt A7WP95); assay: Inhibition of Enterobacter cloacae ECL1058 KPC-3 assessed as imipenem MIC at 4 ug/ml by broth microdilution method
T2 sequence (whole entry): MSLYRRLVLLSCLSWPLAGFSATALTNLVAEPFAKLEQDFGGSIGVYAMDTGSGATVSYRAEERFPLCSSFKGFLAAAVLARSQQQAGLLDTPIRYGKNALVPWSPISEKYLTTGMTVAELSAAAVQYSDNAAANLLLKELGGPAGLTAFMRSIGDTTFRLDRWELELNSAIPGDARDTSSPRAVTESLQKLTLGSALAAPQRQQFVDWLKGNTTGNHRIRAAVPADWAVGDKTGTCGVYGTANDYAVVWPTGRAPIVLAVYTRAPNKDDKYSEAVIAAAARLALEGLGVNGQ

Klebsiella pneumoniae [10] = assay: Inhibition of Klebsiella pneumoniae KP1087 KPC-2 assessed as biapenem MIC at 4 ug/ml by broth microdilution method
[11] = target: Carbapenem-hydrolyzing beta-lactamase KPC (Klebsiella oxytoca) (UniProt Q848S6); assay: Inhibition of Klebsiella oxytoca KX1017 KPC-2 assessed as biapenem MIC at 4 ug/ml by broth microdilution method
Klebsiella pneumoniae [12] = assay: Inhibition of Klebsiella pneumoniae KP1087 SHV-11 assessed as ertapenem MIC at 4 ug/ml by broth microdilution method; outline: as §1
Klebsiella pneumoniae [13] = assay: Antibacterial activity against Klebsiella pneumoniae KP1004 by broth microdilution method; format: functional, organism-based
[14] = target: T2, Class A carbapenemase (Enterobacter cloacae); assay: Inhibition of Enterobacter cloacae ECL1061 KPC-3 assessed as cefepime MIC at 4 ug/ml by broth microdilution method
[15] = Half life in human at 1 g administered as 3 hrs of infusion; format: ADME, organism-based; conditions: in vivo, iv
[16] = Inhibition of Escherichia coli recombinant CTX-M-15 assessed as substrate nitrocefin degradation preincubated for 10 mins followed by substrate addition measured every 10 secs for 10 mins by spectrophotometric analysis
Outline: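 β-Lactamases purified from overexpressing recombinant E. coli. Enzyme preincubated with inhibitor at varying concentrations for 10 min at room temperature in 50 mM Na phosphate pH 7.0, 0.1 mg/mL BSA. Then 50 μM nitrocefin (final) added and cleavage read at 490 nm every 10 s for 10 min. Ki derived by the Waley method.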

Escherichia coli = assay: Inhibition of Escherichia coli EC1009 TEM-10 assessed as cefepime MIC at 4 ug/ml by broth microdilution method
Outline: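 CLSI broth microdilution (M07-A9) against clinical strains expressing serine β-lactamases.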

Klebsiella pneumoniae [17] = assay: Inhibition of Klebsiella pneumoniae KP1082 KPC-2 assessed as meropenem MIC at 4 ug/ml by broth microdilution method; outline: as §1
[18] = target: Beta lactamase TEM-1 (Klebsiella pneumoniae) (UniProt Q7B899); assay: Inhibition of Klebsiella pneumoniae KP1004 TEM-1 assessed as meropenem MIC at 4 ug/ml by broth microdilution method; outline: as §1
[19] = Cmax in rat at 100 mg/kg, iv administered as 0.5 hrs infusion by HPLC-MS method; format: ADME, organism-based; design: dose 100 mg/kg, route intravenous; conditions: in vivo
[20] = Clearance in rat at 100 mg/kg, iv administered as 0.5 hrs infusion by HPLC-MS method; format: ADME, organism-based; conditions: in vivo
Klebsiella pneumoniae [21] = assay: Inhibition of Klebsiella pneumoniae KP1004 SHV-11 assessed as ertapenem MIC at 4 ug/ml by broth microdilution method; outline: as §1
Klebsiella pneumoniae [22] = assay: Inhibition of Klebsiella pneumoniae KP1082 KPC-2 assessed as imipenem MIC at 4 ug/ml by broth microdilution method
[23] = target: Beta lactamase TEM-1 (Klebsiella pneumoniae) (UniProt Q7B899); assay: Inhibition of Klebsiella pneumoniae KP1084 TEM-1 assessed as imipenem MIC at 4 ug/ml by broth microdilution method
Klebsiella pneumoniae [24] = assay: In vivo inhibition of KPC in Klebsiella pneumoniae KP1074 in Swiss webster neutropenic mouse lung infection model assessed as meropenem deltalog10CFU in lung at 50 mg/kg, ip administered every 2 hrs starting at 2 hrs postinfection measured after 24 hrs; format: functional

Sequence of Beta lactamase TEM-1 (Klebsiella pneumoniae) (Q7B899 as listed by the source): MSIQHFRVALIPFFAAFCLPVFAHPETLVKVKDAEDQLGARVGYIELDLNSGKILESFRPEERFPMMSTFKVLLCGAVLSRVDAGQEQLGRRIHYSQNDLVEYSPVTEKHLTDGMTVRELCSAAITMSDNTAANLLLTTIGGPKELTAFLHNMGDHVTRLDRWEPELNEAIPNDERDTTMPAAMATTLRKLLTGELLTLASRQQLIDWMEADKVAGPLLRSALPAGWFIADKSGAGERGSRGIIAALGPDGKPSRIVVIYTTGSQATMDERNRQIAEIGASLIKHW
Sequence of Beta-lactamase (Klebsiella pneumoniae) (Q93LQ9 as listed by the source): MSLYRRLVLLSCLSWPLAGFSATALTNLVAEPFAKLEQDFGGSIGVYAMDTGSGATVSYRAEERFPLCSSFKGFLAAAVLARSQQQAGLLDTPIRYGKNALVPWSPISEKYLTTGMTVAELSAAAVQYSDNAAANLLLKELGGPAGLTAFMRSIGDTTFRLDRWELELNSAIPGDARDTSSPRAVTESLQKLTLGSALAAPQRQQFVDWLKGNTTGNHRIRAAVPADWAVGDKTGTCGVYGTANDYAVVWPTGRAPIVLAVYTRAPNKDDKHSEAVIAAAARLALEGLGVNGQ
Sequence of Carbapenem-hydrolyzing beta-lactamase KPC (Klebsiella oxytoca) (Q848S6 whole entry): as the sequence (Q93LQ9 as listed by the source) above

**Q.** With `O=C(O)C[C@@H]1CC[C@H](NC(=O)Cc2cccs2)B(O)O1` [VABORBACTAM] as the molecule, how does the MIC (Klebsiella pneumoniae [1]) read?
**A.** 2 µg/mL

**Q.** What about the MIC [2] of the same molecule?
**A.** 0.13 µg/mL

**Q.** And the MIC [3]?
**A.** < 0.06 µg/mL

**Q.** What about the MIC [4] of the same molecule?
**A.** < 0.06 µg/mL

**Q.** And the MIC (Klebsiella oxytoca)?
**A.** < 0.06 µg/mL

**Q.** What about the MIC (Enterobacter cloacae) of the same molecule?
**A.** < 0.06 µg/mL

**Q.** What about the IC50 [5] of the same molecule?
**A.** > 1000 µM

**Q.** And the MIC [6]?
**A.** 0.13 µg/mL

**Q.** What about the MIC [7] of the same molecule?
**A.** 4 µg/mL

**Q.** What about the MIC (Klebsiella pneumoniae [8]) of the same molecule?
**A.** 0.25 µg/mL

**Q.** And the MIC [9]?
**A.** 0.25 µg/mL

**Q.** And the MIC (Klebsiella pneumoniae [10])?
**A.** 0.25 µg/mL

**Q.** What about the MIC [11] of the same molecule?
**A.** < 0.06 µg/mL

**Q.** And the MIC (Klebsiella pneumoniae [12])?
**A.** 2 µg/mL

**Q.** And the Activity (Klebsiella pneumoniae [13])?
**A.** inactive

**Q.** What about the MIC [14] of the same molecule?
**A.** 2 µg/mL

**Q.** And the half-life [15]?
**A.** 1.23 h

**Q.** What about the Ki [16] of the same molecule?
**A.** 0.044 µM

**Q.** What about the MIC (Escherichia coli) of the same molecule?
**A.** 4 µg/mL

**Q.** What about the MIC (Klebsiella pneumoniae [17]) of the same molecule?
**A.** ≤ 0.06 µg/mL

**Q.** And the MIC [18]?
**A.** < 0.06 µg/mL

**Q.** And the Cmax [19]?
**A.** 231 µg/mL

**Q.** What about the clearance [20] of the same molecule?
**A.** 26.7 mL/min/kg

**Q.** And the MIC (Klebsiella pneumoniae [21])?
**A.** ≤ 0.06 µg/mL

**Q.** And the MIC (Klebsiella pneumoniae [22])?
**A.** 0.13 µg/mL

**Q.** And the MIC [23]?
**A.** 0.25 µg/mL

**Q.** What about the deltalog10CFU (Klebsiella pneumoniae [24]) of the same molecule?
**A.** -2.03

Source: ChEMBL document CHEMBL3576866, “Discovery of a Cyclic Boronic Acid β-Lactamase Inhibitor (RPX7009) with Utility vs Class A Serine Carbapenemases” (J Med Chem, 2015)
